This is an account of results in publication PMC3772679 (The European journal of neuroscience, 2012).

Where two headings read alike, the source gives them in different places.

The test system of assay [1] is PC GABAA receptor (GABAergic IPSC in Purkinje neurons). Type of assay: cell-based, mouse. The note with it: for IPSC decay time constant in the presence of etomidate: 3 µM, 10 min.
Assay [2] relates to PC GABAA receptor (β1-subunit-containing). As to the kind of experiment: Loreclezole inhibition of GABA-mediated current in cultured Purkinje cells. Type of assay: cell-based, rat. The following applies: 30 µM. The essentials: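 Cerebellar neurons plated on glass coverslips (2.8 × 10^5 cells), kept at 37 °C in 5% CO2 and recorded after 10–14 days in vitro. 1 s pulses of 20 µM GABA every 30 s until baseline stable; 30 µM test compound (DMSO stock diluted in saline) applied by local perfusion for 30 s, then kept through three more GABA pulses. 1 mM GABA given at end of recording. n = individual cells; mean ± SEM.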

The target of assay [3] is GABAA receptors composed of α1β3γ2. The following applies: heterologous expression systems; ref Belelli et al., 2003; cited from earlier work.

Turning to picrotoxin, in assay [1] (data not shown), the “Effect on outward GABAergic IPSC in Purkinje neurons” value is listed as “blocked”.

As for `Cl/C(=C\n1cncn1)c1ccc(Cl)cc1Cl` [loreclezole], in assay [2] (30 s pre-application, 20 µM GABA pulses), the “Initial reduction in GABA-mediated current” value stood at 30%. In addition, the “Maximal decrease in GABA-mediated current with subsequent pulses of GABA” value in assay [2] (20 µM GABA pulses every 30 s, n = 4) is listed as 65.5 ± 6.8%.

Take `CCOC(=O)c1cncn1[C@H](C)c1ccccc1` [Etomidate]: the “IPSC decay time constant in the presence of etomidate” value in assay [1] (slices 3 h after CA/CPR, P < 0.05 vs sham) was 534.5 ± 42.3 ms; in assay [1] (slices from control sham-operated mice) it was 837 ± 128 ms. In addition, in assay [3], the EC50 was 4 µM.
